Screening data: PubChem BioAssay, several laboratories
Calb biofilm kill: clotrimazole potentiators killing C. albicans biofilm, primary screen, 4-compound mixtures | C. albicans biofilm persisters + clotrimazole, fluorescence viability; primary screen in compound mixtures of four per well | inhibition, % at 7.6 µM | actives 0.02% (n = 120,000) | AID 1242, 2008;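 active means inhibition above 30.3% in the primary screen of four-compound pools, then above 30% when the compound was retested; inconclusive means passed the primary limit but could not be retested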;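 further: compounds exposed to preformed 24 h biofilms for 48 h; 0% = untreated biofilm control and 100% = clotrimazole plus chlorhexidine kill blank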
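Probe or stimulus – Clotrimazole 50 µg/mL co-treatment · System – C. albicans biofilms · Schedule – 24 h biofilm formation, then 48 h compound exposure, 37 °C · Evaluation – percent inhibition of biofilm viability · Technique – 2-h Alamar Blue fluorescence, 535/590 nm excitation/emission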
Pf gametocyte: late stage P. falciparum gametocyte viability inhibitors, primary screen, ATP luminescence, HTS. AID 743093, 2013. actives 0.065% (n = 150,000). inhibition, % at 10.9 µM. P. falciparum stage V gametocytes, 24 h;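 active means inhibition above the mean plus 3 SD of compounds within the control limits, set per campaign, cut at about 38% in these data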;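 further: 0% = DMSO wells and 100% = medium only without gametocytes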
ROMK mod: ROMK potassium channel modulators, primary screen, cell-based, thallium flux, MLSMR library. actives 2% (n = 130,000). AID 1918, 2009. Tet-inducible ROMK, thallium flux fluorescence; actives lie on both sides. B-score at 10 µM;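 active means signal ratio slope over the read window, or its plate-corrected B-score, at least 3 SD from the plate mean, either direction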;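 further: B-score of the F/F0 ratio slope over 7 to 12 s after thallium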
Target sequence (P48048 whole entry, looked up): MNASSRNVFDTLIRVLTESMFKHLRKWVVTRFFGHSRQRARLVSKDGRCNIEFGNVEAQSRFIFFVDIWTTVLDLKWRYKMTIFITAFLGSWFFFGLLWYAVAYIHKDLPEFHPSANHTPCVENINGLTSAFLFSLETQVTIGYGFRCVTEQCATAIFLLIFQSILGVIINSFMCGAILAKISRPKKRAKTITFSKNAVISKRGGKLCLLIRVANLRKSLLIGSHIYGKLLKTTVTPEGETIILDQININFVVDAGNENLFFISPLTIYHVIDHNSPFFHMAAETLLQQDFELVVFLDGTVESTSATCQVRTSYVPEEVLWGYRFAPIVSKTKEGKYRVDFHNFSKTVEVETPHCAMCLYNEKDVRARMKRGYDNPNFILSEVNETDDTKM
ROMK hit retest: ROMK channel modulator hit retest, confirmation, cell-based, thallium flux, duplicate, resupplied hits | shares compounds with ROMK mod | actives 54% (n = 3,000) | AID 1917, 2009 | fluorescence ratio; hits give low values | normalized thallium flux (F/F0 slope) at 10 µM;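 active means Flux at 10 µM at least 3 SD below or above vehicle control mean in one or both replicates; inconclusive means no clear call, values can overlap the other calls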
* = called active by the depositor; ? = inconclusive; . = no result shown. The entries come from a sample that favours hits as a whole.

SMILES	Calb biofilm kill	Pf gametocyte	ROMK mod	ROMK hit retest
CCOc1cccc2sc(N(CCCN(C)C)C(=O)Cc3ccccc3)nc12	9.9	22.2	-3.17*	0.0568*
Cc1[nH][nH]c(=O)c1C(c1ccc(O)c([N+](=O)[O-])c1)c1c(C)[nH][nH]c1=O	6.4	10.9	.	0.0774
CC(c1ccco1)N(C(=O)CSc1ccc(Br)cc1)c1ccccn1 (centres undefined)	.	-6.7	-4.1*	0.0585*
Cc1nc(NCc2ccco2)c2c3c(sc2n1)CCC3	.	10.3	.	.
O=C(NCC1CCCO1)c1cc(-c2ccco2)nc2ccccc12 (centres undefined)	.	.	-0.771	.
COc1ccc(CN2CCC(N(CCc3ccccc3)Cc3ccccc3)CC2)c(OC)c1	13.9	0.0	-3.32*	0.0508*
CCC1CCCCN1C(=O)c1sc2nc(C)nc(N(CC)CC)c2c1C (centres undefined)	1.7	11.3	-3.69*	0.0585*
CCCC(Oc1ccc(Br)cc1)c1nc2c3cc(OC)c(OC)cc3nc(=S)n2[nH]1 (centres undefined)	10.6	-1.7	-0.0217	.
Cc1ccc(CNC(=O)CCCCn2c(=O)[nH]c3ccsc3c2=O)cc1	4.4	5.3	0.933	.
N#C/C(=C/c1ccc(N2CCCCC2)o1)C(=O)Nc1ccc(Cl)cc1	.	13.6	.	0.0482*
O=[N+]([O-])c1cc(S(=O)(=O)NC2=NCCCCC2)ccc1NCC1CCCCC1	19.1	-7.2	-7.65*	0.0592*
Cc1cc(NC(=O)CSc2nnc(COc3ccccc3)n2Cc2ccco2)no1	.	.	-0.152	.
Cc1sc2nc[nH]c(=O)c2c1-c1ccc(Cl)cc1	.	16.9	.	.
COc1ccc(C(=O)NNC2=C(C(=O)C(F)(F)F)CCC2)cc1	25.3	18.2	.	.
O=C(NC1CCCCCC1)C1c2ccccc2C(=O)N1Cc1cccs1 (centres undefined)	9.5	-20.2	0.274	.
COC(=O)c1ccc2c(=O)n(CCCCCC(=O)N3CCN(c4ccccc4)CC3)c(=O)[nH]c2c1	.	-36.4	.	0.0751
COc1ccc(/C=N/n2c(N)nc3ccccc32)cc1OC	.	-16.3	.	.
Oc1ccccc1-c1nc(NCCN2CCOCC2)c2ccccc2n1	.	.	-3.67*	0.0725
C(#Cc1ccccc1)C[N+]1(CC#Cc2cccc3ccccc23)CCOCC1	44.8*	-20.6	-2.36*	0.0677*
O=C(O)[C@H]1CCCC[C@H]1C(=O)NCCc1ccccc1	.	-1.5	2.07	.
C[C@H](NC(=O)c1nc[nH]c1C(=O)N1CCc2ccccc2C1)C(=O)OCc1ccccc1	16.1	.	.	.
COc1cccc(C(=O)C2CCCN(Cc3cccc(-n4nc(C)cc4C)c3)C2)c1 (centres undefined)	15.8	22.8	-1.75	.
Cc1c(NC(=O)CS(=O)(=O)c2ccccc2)c(=O)n(-c2ccccc2)n1C	19.2	6.8	0.665	.
CCCC(=O)NC(=S)Nc1ccc(N2CCN(C(=O)c3cccs3)CC2)cc1	4.9	-34.6	-0.33	.
CC(=O)C1=C(c2ccccc2)N(C(C)=O)n2c(C)nnc2S1	24.0	-0.7	-1.9	.
SMILES	Calb biofilm kill	Pf gametocyte	ROMK mod	ROMK hit retest
Cc1ccc(C(=O)CCC(=O)Nc2cccc(C)c2)cc1	.	-8.9	.	.
CC1CN(c2ccc([N+](=O)[O-])c(NCCOc3ccccc3)c2)CCN1 (centres undefined)	41.2	-43.2	-2.51*	0.062*
CCCCN1C(=O)/C(=C/C=C2\N(C)c3ccccc3C2(C)C)SC1=S	.	.	-4.4*	0.0394*
Cc1ccccc1CNC(=O)c1ccccc1N(C)S(=O)(=O)c1ccccc1	.	13.6	.	.
COCCNC(=O)CSC1=N/C(=C/c2ccc(Cl)c(Cl)c2)C(=O)N1c1ccccc1F	6.1	.	.	0.0772
C=CCC[C@H](Cc1ccc(F)cc1)C(=O)OC[C@H](Cc1c[nH]c2ccccc12)NC(=O)[C@@H](CC=C)CC(=O)N[C@H](CO)Cc1ccccc1	.	-6.8	.	.
COc1ccc(-c2cn3cccnc3n2)cc1NC(=O)c1ccc(Br)o1	.	-14.7	.	.
Nc1ccc(S(=O)(=O)NC2=NCCCCC2)cc1N	19.7	-20.8	-0.425	.
Cc1cccc(-n2c(Cc3ccccc3)nnc2SCc2ccc([N+](=O)[O-])cc2)c1	13.3	-24.0	-7.43*	0.0437*
CN(C)CCCN(C(=O)COc1ccccc1)c1nc2c(F)cccc2s1	9.6	-9.5	-0.339	.
COc1ccc(OC)c(-n2c(=S)[nH]c3cc(C(=O)N(C)Cc4ccccc4)ccc3c2=O)c1	9.2	-5.8	.	.
CC1(C)CC2CC(C)(CN2/C=C2/CCCCC2=O)C1 (centres undefined)	9.9	7.2	.	.
CCOc1cc(/C=C\[N+](=O)[O-])ccc1OCC(=O)N1CCOCC1	4.4	1.2	-5.62*	0.0565*
CCOc1ccc(NC(=O)C2CC=CCC2C(=O)O)cc1 (centres undefined)	.	17.0	.	0.0837
COc1ccc(C(C[N+](=O)[O-])c2c(-c3ccccc3)cc3ccccn23)cc1OC (centres undefined)	.	-14.2	-3.72*	0.0641*
CC(C)(C)OC(=O)NCc1ccc(CNC(=O)c2nc[nH]c2C(=O)N2CCc3ccccc3C2)cc1	.	-0.8	.	.
CCc1sc(NS(C)(=O)=O)nc1-c1ccccc1	.	9.3	2.81*	0.0829
O=c1cc(COc2ccccc2[N+](=O)[O-])nc2sccn12	19.6	1.2	.	.
O=C(c1ccc(CSc2nc3ccncc3[nH]2)cc1)N1CCCCCC1	25.1	-5.6	.	.
COc1cc(C(=O)N2CCN(c3ncnc4sc(C)c(C)c34)CC2)cc(OC)c1OC	.	.	.	0.0769
COc1ccc(Cn2c(=O)[nH]c3cc(C(=O)N4CCN(Cc5ccccc5)CC4)ccc3c2=O)cc1	.	-21.6	.	0.0789
CN(C)S(=O)(=O)c1ccc(NC(=O)COC(=O)C2CC3CCCC(C2)C3=O)cc1 (centres undefined)	10.2	6.7	0.00693	.
COCCN(Cc1ccccc1)C(=S)Nc1ccc(Cl)cc1	15.5	-36.8	6.01*	0.0806
CCOC(=O)c1[nH]c2ccccc2c1NC(=S)Nc1cccc(C)c1	13.6	.	-0.138	0.0774
CC1(C)CC[C@]2(CO)CC[C@]3(C)C(=CCC4[C@@]5(C)CC[C@H](O)[C@@](C)(CO)C5CC[C@]43C)[C@@H]2C1 (some centres undefined)	.	-9.3	.	.
SMILES	Calb biofilm kill	Pf gametocyte	ROMK mod	ROMK hit retest
COc1ccc(-c2nc(CN3CCN(c4ncnc5ccccc45)CC3)c(C)o2)c(OC)c1	1.6	.	-2.65*	0.0653*
O=[N+]([O-])c1cccc(N2Cc3ccccc3C2)c1	18.4	0.7	-0.358	.
O=c1cc(-c2cccc(F)c2)[nH]c2ccccc12	11.3	.	3.66	.
COC(=O)[C@@]1(Cc2ccc(OC)cc2)[C@H]2c3cc(C(=O)N4CCCC4)n(Cc4ccc(C)o4)c3C[C@H]2CN1C(=O)c1ccccc1	-2.6	.	-1.96	.
N#C[C@H]1[C@H](c2ccccc2)[C@](C#N)(C(=O)c2ccccc2)[C@@H]2C=Cc3ccccc3N21	.	.	-2.84*	0.0742
Cc1ccc(CNc2oc(-c3cccs3)nc2C#N)cc1	.	.	-0.00299	.
CCn1cc(C(=O)N2CCc3ccccc32)c(=O)c2cc(S(=O)(=O)N(C)C3CCCCC3)ccc21	13.2	-10.7	-2.76*	0.0769
O=C(O)CC(NC(=O)CCC1CCCCC1)c1cc([N+](=O)[O-])ccc1Cl (centres undefined)	12.0	-17.9	-0.3	.
